# Calls of active or inactive are those of the source. No cut-off for these calls is given here.
# How the values were obtained:
# [1] = test system: Influenza A virus (A/Netherlands/178/1995(H3N2)); assay: Potency index, ratio of compound 8 IC50 to test compound IC50 for Inhibition of Influenza A virus (A/Netherlands/178/1995(H3N2)) H3 hemagglutinin expressed in Influenza virus WU95 assessed as reduction in human erythrocytes hemagglutination; assay type: cell-based
# [2] = Inhibition of Influenza A virus (A/Netherlands/178/1995(H3N2)) H3 hemagglutinin expressed in Influenza virus WU95 assessed as reduction in human erythrocytes hemagglutination preincubated for 4 hrs followed by erythrocytes addition and measured after 2 hrs; assay type: cell-based
# Method in brief: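 Four hemagglutination units of virus were preincubated 4 h at room temperature with limiting compound dilutions in the presence of oseltamivir carboxylate. Then 0.5% (v/v) erythrocytes were added for 2 h at 4 °C. The lowest inhibiting concentration was recorded; two experiments were run in duplicate and means are reported.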
# [3] = test system: Influenza A virus (A/Netherlands/178/1995(H3N2)); assay: Potency index, ratio of compound 7 IC50 to test compound IC50 for inhibition of sensor loaded biotinylated-LAMP1 binding to Influenza A virus (A/Netherlands/178/1995(H3N2)) H3 hemagglutinin expressed in Influenza virus WU95
# [4] = Inhibition of sensor loaded biotinylated-LAMP1 binding to Influenza A virus (A/Netherlands/178/1995(H3N2)) H3 hemagglutinin expressed in Influenza virus WU95 in presence of NA inhibitor oseltamivir carboxylate by biolayer interferometric analysis
# Method in brief: (§1)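 OctetRed BLI: streptavidin sensors were saturated with biotinylated LAMP1 in PBS pH 7.4. They were dipped into WU95 (8 HAU, 2.5 × 10^8 particles per well) preincubated 4 h at room temperature with compound and 10 µM (end concentration) oseltamivir carboxylate. Initial binding rate was compared with a no-compound control.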
# [5] = test system: Influenza A virus (A/Netherlands/178/1995(H3N2)); assay: Inhibition of sensor loaded biotinylated-LAMP1 binding to Influenza A virus (A/Netherlands/178/1995(H3N2)) H3 hemagglutinin expressed in Influenza virus WU95 at 20 uM in presence of NA inhibitor oseltamivir carboxylate by biolayer interferometric analysis; method in brief: as §1
# [6] = test system: Influenza A virus (A/Bilthoven/1761/1976(H3N2)); assay: Inhibition of sensor loaded biotinylated-LAMP1 binding to Influenza A virus (A/Bilthoven/1761/1976(H3N2)) H3 hemagglutinin expressed in Influenza virus VI75 at 3 uM in presence of NA inhibitor oseltamivir carboxylate by biolayer interferometric analysis
# Method in brief: (§2)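 BLI with streptavidin sensors loaded to saturation with biotinylated LAMP1 (PBS, pH 7.4). VI75 virus was preincubated 4 h at room temperature with 3 µM compound, without or with 10 µM oseltamivir carboxylate. Initial virus binding rate was compared with a compound-free control.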
# [7] = test system: Influenza A virus (A/Netherlands/178/1995(H3N2)); assay: Inhibition of sensor loaded biotinylated-LAMP1 binding to Influenza A virus (A/Netherlands/178/1995(H3N2)) H3 hemagglutinin expressed in Influenza virus WU95 at 3 uM in presence of NA inhibitor oseltamivir carboxylate by biolayer interferometric analysis; method in brief: as §1
# [8] = test system: Influenza A virus (A/Bilthoven/1761/1976(H3N2)); assay: Inhibition of sensor loaded biotinylated-LAMP1 binding to Influenza A virus (A/Bilthoven/1761/1976(H3N2)) H3 hemagglutinin expressed in Influenza virus VI75 at 3 uM by biolayer interferometric analysis; method in brief: as §2
# [9] = test system: Influenza A virus; assay: (§3) Antiviral activity against Influenza A virus WU95 expressing Influenza A virus (A/Netherlands/178/1995(H3N2)) H3 hemagglutinin infected in MDCK2 cells at 30 nM preincubated with virus for 4 hrs followed by cell infection and measured after 2 hrs by DAPI staining-based assay; assay type: functional, organism-based
# Method in brief: (§4)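 WU95 was preincubated 4 h at room temperature in Opti-mem with or without 15 µM compound, ±10 µM oseltamivir carboxylate. The mixture was diluted 500-fold onto confluent MDCK-II for 2 h, giving end concentrations of 30 nM compound, 20 nM OC and MOI 0.01. Cells were washed, kept overnight at 37 °C with 10 nM bafilomycin, then fixed and nucleoprotein-immunostained.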
# [10] = test system: Influenza A virus; assay: as §3, with “2 hrs in presence of 20 nM NA inhibitor oseltamivir carboxylate by DAPI” for “2 hrs by DAPI”; assay type: functional, organism-based; method in brief: as §4
# [11] = test system: MDCK-II; assay: Cytotoxicity against MDCK2 cells assessed as reduction in cell viability measured after 24 hrs by WST1 assay; assay type: cell-based, Canis lupus familiaris; conditions: dog
# Method in brief: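 MDCK-II cells were incubated 24 h in Opti-mem with compounds at different concentrations. Cell number and viability were then read by WST-1 assay.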
# [12] = test system: Influenza A virus; assay: as §3, with “assessed as reduction in virus-induced cytopathogenicity” for “at 30 nM”, “3 days” for “2 hrs”; assay type: functional, organism-based
# Method in brief: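 WU95 virus was preincubated 4 h at room temperature in Opti-mem with varying compound concentrations. It was then inoculated onto confluent MDCK-II cells at MOI 0.005 and held 3 days with 1 µg/ml TPCK-trypsin to allow multiple rounds of infection. Cells were fixed and DAPI-stained, and monolayers inspected visually; absence of stained cells was taken as cell killing.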
# [13] = test system: Influenza A virus; assay: Antiviral activity against Influenza A virus WU95 expressing Influenza A virus (A/Netherlands/178/1995(H3N2)) H3 hemagglutinin infected in MDCK2 cells preincubated with virus for 4 hrs followed by cell infection and measured at 7 hrs post-infection by DAPI staining-based assay; assay type: functional, organism-based
# Method in brief: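 Single-cycle infection: WU95 in Opti-mem was preincubated 4 h at room temperature with varying compound concentrations. Confluent MDCK-II cells were inoculated in triplicate at MOI 0.005 and fixed at 7 h post-infection in methanol (−20 °C, 5 min). Cells were immunostained for nucleoprotein (HB65, Alexa 488 secondary), counterstained with DAPI, and infected cells per well were counted.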
# [14] = test system: Influenza A virus; assay: Antiviral activity against Influenza A virus WU95 expressing Influenza A virus (A/Netherlands/178/1995(H3N2)) H3 hemagglutinin infected in MDCK2 cells at 20 nM preincubated with virus for 4 hrs followed by cell infection and measured after 2 hrs by DAPI staining-based assay; assay type: functional, organism-based; method in brief: as §4
smiles,measurement,setting,value
CC(=O)N[C@H]1[C@H]([C@H](O)[C@H](O)CO)O[C@@](OC[C@H]2O[C@@H](O[C@H]3[C@H](O)[C@@H](O)[C@H](OCc4cn(CCCC(=O)Nc5cccc(-c6cc(-c7cccc(NC(=O)CCCn8cc(CO[C@@H]9O[C@H](CO)[C@@H](O[C@@H]%10O[C@H](CO[C@]%11(C(=O)O)C[C@H](O)[C@@H](NC(C)=O)[C@H]([C@H](O)[C@H](O)CO)O%11)[C@H](O)[C@H](O)[C@H]%10O)[C@H](O)[C@H]9O)nn8)c7)cc(-c7cccc(NC(=O)CCCn8cc(CO[C@@H]9O[C@H](CO)[C@@H](O[C@@H]%10O[C@H](CO[C@]%11(C(=O)O)C[C@H](O)[C@@H](NC(C)=O)[C@H]([C@H](O)[C@H](O)CO)O%11)[C@H](O)[C@H](O)[C@H]%10O)[C@H](O)[C@H]9O)nn8)c7)c6)c5)nn4)O[C@@H]3CO)[C@H](O)[C@@H](O)[C@H]2O)(C(=O)O)C[C@@H]1O,Ratio IC50,[1],7
same,Ki,[2],53 µM
same,Ratio IC50,[3],20
same,IC50,[4],15 µM
CC(=O)N[C@H]1[C@H](O[C@H]2[C@@H](O)[C@@H](CO)O[C@@H](O[C@H]3[C@H](O)[C@@H](O)[C@H](n4cc(-c5ccc(-c6cn(CCCC(=O)Nc7cccc(-c8cc(-c9cccc(NC(=O)CCCn%10cc(-c%11ccc(-c%12cn([C@@H]%13O[C@H](CO)[C@@H](O[C@@H]%14O[C@H](CO)[C@H](O)[C@H](O[C@@H]%15O[C@H](CO)[C@@H](O[C@@H]%16O[C@H](CO)[C@H](O)[C@H](O)[C@H]%16O)[C@H](O)[C@H]%15NC(C)=O)[C@H]%14O)[C@H](O)[C@H]%13O)nn%12)cc%11)nn%10)c9)cc(-c9cccc(NC(=O)CCCn%10cc(-c%11ccc(-c%12cn([C@@H]%13O[C@H](CO)[C@@H](O[C@@H]%14O[C@H](CO)[C@H](O)[C@H](O[C@@H]%15O[C@H](CO)[C@@H](O[C@@H]%16O[C@H](CO)[C@H](O)[C@H](O)[C@H]%16O)[C@H](O)[C@H]%15NC(C)=O)[C@H]%14O)[C@H](O)[C@H]%13O)nn%12)cc%11)nn%10)c9)c8)c7)nn6)cc5)nn4)O[C@@H]3CO)[C@@H]2O)O[C@H](CO)[C@@H](O[C@@H]2O[C@H](CO)[C@H](O)[C@H](O)[C@H]2O)[C@@H]1O,inhibition,[5],inactive
CC(=O)N[C@H]1[C@H](O[C@H]2[C@@H](O)[C@@H](CO)O[C@@H](O[C@H]3[C@H](O)[C@@H](O)[C@H](n4cc(-c5ccc(-c6cn(CCCC(=O)Nc7cccc(-c8cc(-c9cccc(NC(=O)CCCn%10cc(-c%11ccc(-c%12cn([C@@H]%13O[C@H](CO)[C@@H](O[C@@H]%14O[C@H](CO)[C@H](O)[C@H](O[C@@H]%15O[C@H](CO)[C@@H](O[C@@H]%16O[C@H](CO[C@]%17(C(=O)O)C[C@H](O)[C@@H](NC(C)=O)[C@H]([C@H](O)[C@H](O)CO)O%17)[C@H](O)[C@H](O)[C@H]%16O)[C@H](O)[C@H]%15NC(C)=O)[C@H]%14O)[C@H](O)[C@H]%13O)nn%12)cc%11)nn%10)c9)cc(-c9cccc(NC(=O)CCCn%10cc(-c%11ccc(-c%12cn([C@@H]%13O[C@H](CO)[C@@H](O[C@@H]%14O[C@H](CO)[C@H](O)[C@H](O[C@@H]%15O[C@H](CO)[C@@H](O[C@@H]%16O[C@H](CO[C@]%17(C(=O)O)C[C@H](O)[C@@H](NC(C)=O)[C@H]([C@H](O)[C@H](O)CO)O%17)[C@H](O)[C@H](O)[C@H]%16O)[C@H](O)[C@H]%15NC(C)=O)[C@H]%14O)[C@H](O)[C@H]%13O)nn%12)cc%11)nn%10)c9)c8)c7)nn6)cc5)nn4)O[C@@H]3CO)[C@@H]2O)O[C@H](CO)[C@@H](O[C@@H]2O[C@H](CO)[C@H](O)[C@H](O)[C@H]2O)[C@@H]1O,inhibition,[6],Active
same,Ratio IC50,[1],35
same,inhibition,[7],Active
same,inhibition,[8],Active
same,Activity,[9],Active
same,Ki,[2],10.3 µM
same,Activity,[10],Active
same,Ratio IC50,[3],428
same,IC50,[4],0.71 µM
C#CCO[C@@H]1O[C@H](CO)[C@@H](O[C@@H]2O[C@H](CO[C@]3(C(=O)O)C[C@H](O)[C@@H](NC(C)=O)[C@H]([C@H](O)[C@H](O)CO)O3)[C@H](O)[C@H](O)[C@H]2O)[C@H](O)[C@H]1NC(C)=O,IC50,[4],304 µM
CC(=O)N[C@H]1[C@H](O[C@H]2[C@@H](O)[C@@H](CO)O[C@@H](O[C@H]3[C@H](O)[C@@H](O)[C@H](OCc4cn(CCCC(=O)Nc5cccc(-c6cc(-c7cccc(NC(=O)CCCn8cc(CO[C@@H]9O[C@H](CO)[C@@H](O[C@@H]%10O[C@H](CO)[C@H](O)[C@H](O[C@@H]%11O[C@H](CO)[C@@H](O[C@@H]%12O[C@H](CO[C@]%13(C(=O)O)C[C@H](O)[C@@H](NC(C)=O)[C@H]([C@H](O)[C@H](O)CO)O%13)[C@H](O)[C@H](O)[C@H]%12O)[C@H](O)[C@H]%11NC(C)=O)[C@H]%10O)[C@H](O)[C@H]9O)nn8)c7)cc(-c7cccc(NC(=O)CCCn8cc(CO[C@@H]9O[C@H](CO)[C@@H](O[C@@H]%10O[C@H](CO)[C@H](O)[C@H](O[C@@H]%11O[C@H](CO)[C@@H](O[C@@H]%12O[C@H](CO[C@]%13(C(=O)O)C[C@H](O)[C@@H](NC(C)=O)[C@H]([C@H](O)[C@H](O)CO)O%13)[C@H](O)[C@H](O)[C@H]%12O)[C@H](O)[C@H]%11NC(C)=O)[C@H]%10O)[C@H](O)[C@H]9O)nn8)c7)c6)c5)nn4)O[C@@H]3CO)[C@@H]2O)O[C@H](CO)[C@@H](O[C@@H]2O[C@H](CO[C@]3(C(=O)O)C[C@H](O)[C@@H](NC(C)=O)[C@H]([C@H](O)[C@H](O)CO)O3)[C@H](O)[C@H](O)[C@H]2O)[C@@H]1O,inhibition,[6],Active
same,Activity,[11],Non-Toxic
same,inhibition,[7],Active
same,inhibition,[8],Active
same,Activity,[12],Active
same,IC50,[13],15 µM
same,Ratio IC50,[3],71
same,IC50,[4],4.3 µM
CC(=O)N[C@H]1[C@H]([C@H](O)[C@H](O)CO)O[C@@](OC[C@H]2O[C@@H](O[C@H]3[C@H](O)[C@@H](O)[C@H](OCc4cn([C@@H]5O[C@H](CO)[C@@H](n6cc(-c7ccc(-c8cn([C@H]9[C@H](O)[C@@H](O)[C@H](n%10cc(CO[C@@H]%11O[C@H](CO)[C@@H](O[C@@H]%12O[C@H](CO[C@]%13(C(=O)O)C[C@H](O)[C@@H](NC(C)=O)[C@H]([C@H](O)[C@H](O)CO)O%13)[C@H](O)[C@H](O)[C@H]%12O)[C@H](O)[C@H]%11O)nn%10)O[C@@H]9CO)nn8)cc7)nn6)[C@H](O)[C@H]5O)nn4)O[C@@H]3CO)[C@H](O)[C@@H](O)[C@H]2O)(C(=O)O)C[C@@H]1O,Ratio IC50,[3],23
same,IC50,[4],13 µM
CCC(CC)O[C@@H]1C=C(C(=O)O)C[C@H](N)[C@H]1NC(C)=O,Activity,[14],Active

# Reference: ChEMBL document CHEMBL4364287, “Enhanced Inhibition of Influenza A Virus Adhesion by Di- and Trivalent Hemagglutinin Inhibitors” (J Med Chem, 2019)
